High-throughput results deposited in PubChem by several laboratories.
In the library only some 1.3% were active in any assay of this set; here they are far more common.
HCV core dimer: inhibitors of HCV core protein dimerization, primary screen, biochemical, TR-FRET, high-throughput. TR-FRET GST/Flag-core106 dimerization, 1536-well. inhibition, % at 5 µM. hit rate 0.33% among 300,000. AID 1899, 2009;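 active means inhibition above the mean of all tested compounds plus 3 SD, set per screening campaign, cut at about 45% in these data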
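Assay system – GST-tagged and Flag-tagged HCV core protein residues 1-106 · Quantity – core106 proteins, GST 13.5 nM and Flag 17 nM · Benchmarks – unlabelled core106 and no-GST-core106 wells · Read-out basis – percent inhibition of core106 dimerization signal · Detection – time-resolved FRET, ex 340 nm, em 617 and 671 nm · Schedule – 4 h at 22.5 °C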
NS3 helicase inh: inhibitors of HCV NS3 helicase, primary screen, biochemical, Cy5 molecular beacon fluorescence. NS3 helicase DNA unwinding. hit rate 0.56% among 290,000. inhibition, % at 10.9 µM. AID 1800, 2009;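 active means inhibition above the mean of all tested compounds plus 3 SD, set per campaign, cut at about 35% in these data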;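 further: 0% = DMSO wells and 100% = thioflavine S control wells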
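Measured by: Cy5 fluorescence, 0 and 60 min reads / Assay system: NS3 helicase fragment of HCV / Control set: low DMSO, high thioflavine S at 110 µM / Times: 1 h reaction at 25 °C, ATP-initiated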
Lipid droplet: inhibitors of hepatocyte lipid droplet formation, primary screen, imaging, high-throughput imaging, BODIPY stain. inhibition, % at 6.5 µM. hit rate 0.4% among 240,000. AML12 mouse hepatocytes, oleate lipid droplets;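 active means lipid droplet intensity inhibited by at least 50%, with more than 500 cells counted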
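System: AML12 hepatocytes (mouse). Probe or stimulus: oleic acid at 100 µM to induce lipid droplet formation. Times: overnight treatment with compound plus oleate. Detection: Image-based BODIPY and DAPI two-channel analysis. Evaluation: percent inhibition of filter-corrected integrated lipid droplet intensity per well.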
Tb MetRS inh: T. brucei MetRS inhibitors, primary screen, biochemical, luminescence; methionyl-tRNA synthetase (Trypanosoma brucei brucei); purified T. brucei MetRS, ATP depletion, Kinase-Glo luminescence; inhibition, % at 11.9 µM; hit rate 0.4% among 360,000;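 active means inhibition above a per-plate cutoff of the control wells' mean inhibition plus 3 SD, cut at about 5.5% in these data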;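 further: 0% = DMSO wells median and 100% = median of wells with control inhibitor compound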
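Dosing: 11.9 µM compound single dose, 0.9% DMSO; Assay system: purified T. brucei MetRS enzyme; Measured by: Kinase-Glo luciferase luminescence reporting remaining unconsumed ATP; Schedule: 15 min plus 2 h at 25 °C.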
TbMetRS confirm: T. brucei MetRS inhibitors, confirmation, biochemical, luminescence. shares compounds with Tb MetRS inh. T. brucei MetRS enzyme, luminescence (ATP depletion). inhibition, % at 11.9 µM. hit rate 93% among 1,400. AID 624412, 2012; in the data active means inhibition above about 7%
Jurkat tox: Jurkat T cell cytotoxicity, cytotoxicity control for T. brucei MetRS inhibitor project, luminescence, high throughput; inhibition, % at 8.3 µM; hit rate 12% among 1,400; Jurkat cells viability, ATP luminescence; AID 624413, 2012; shares compounds with Tb MetRS inh; in the data active means inhibition above about 15%;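 further: 0% = vehicle and 100% = reference inhibitor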
Tb MetRS inh FP: T. brucei MetRS inhibitors, orthogonal assay for T. brucei MetRS inhibitor project, biochemical, fluorescence polarization; shares compounds with Tb MetRS inh; purified T. brucei MetRS; inhibition, % at 11.9 µM; hit rate 44% among 1,400; in the data active means inhibition above about 17%;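 further: 0% = vehicle wells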
Active calls of the source: *; / = no result given.

SMILES | HCV core dimer | NS3 helicase inh | Lipid droplet | Tb MetRS inh | TbMetRS confirm | Jurkat tox | Tb MetRS inh FP
O=C(NCCCCc1ccccc1)Nc1ccc(F)cc1 | -5 | -2 | -8 | 15* | 32* | -1 | 21*
O=C(Nc1ccccc1)C1=C(O)CC(c2ccco2)CC1=Nc1ccccc1 (stereo not drawn) | 16 | 13 | / | 1 | / | / | /
O=C(C(=O)N1CCN(Cc2ccccc2)CC1)c1c[nH]c2ccccc12 | -1 | / | / | 12* | 21* | -6 | 4
O=C(Nc1ccc(Cl)cc1)N[C@@H]1CC[C@H](CCNS(=O)(=O)c2ccccc2F)O[C@@H]1CO | / | / | / | 0 | / | / | /
Cc1cc(C(=O)NCC(C)C)c2ccccc2n1 | -1 | -6 | 1 | 0 | / | / | /
NNC(=O)CSc1nc(-c2ccccc2)cn1-c1ccccc1 | -5 | -7 | -3 | 7.2* | 3 | -2 | 1
Cc1ccc2nc(SCc3nnc(-c4ccccc4Br)o3)[nH]c2c1 | 2 | -2 | / | 7.8* | 11* | 5 | 7
COC(=O)/C(=C\Nc1ccc(OC)cc1)NC(=O)c1ccc(Cl)cc1Cl | -10 | -2 | 2 | 20* | 57* | 7 | 30*
Cc1ccc2nc(SCc3nc4ccccc4c(=O)[nH]3)[nH]c2c1 | 2 | -4 | 3 | 0 | / | / | /
Clc1ccc(OCc2nnc(SCc3nnc(-c4ccccc4)o3)o2)c(Cl)c1 | 0 | -26 | / | 6.7* | 17* | 0 | 5
Cc1[nH]c2ccccc2c1C(=O)C(=O)N1CCN(C)CC1 | 3 | -12 | 0 | 0 | / | / | /
c1coc(CNc2ncnc3nc[nH]c23)c1 | 5 | 4 | -22 | -1 | / | / | /
CCCc1cc(=O)oc2cc(C)cc(OCC(=O)NC(Cc3c[nH]c4ccc(O)cc34)C(=O)O)c12 (stereo not drawn) | 0 | 9 | / | 7.0* | 12* | -3 | -1
Cc1ccc(S(=O)(=O)Nn2c(O)c(C=C3N=c4ccccc4=N3)sc2=S)cc1 | -10 | -29 | 5 | 78* | 93* | -7 | 57*
N=c1sccn1CC(=O)NCCc1ccc(Cl)cc1Cl | -5 | -2 | -3 | 16* | 42* | -5 | 10
CC1(C)OCC(C2CC(c3ccccc3)NS(=O)(=O)O2)O1 (stereo not drawn) | -4 | 13 | 0 | 0 | / | / | /
COc1cccc(-c2cnc(C(O)c3cc(Cl)cc(Cl)c3)[nH]2)c1 (stereo not drawn) | / | / | / | 54* | 78* | 1 | 57*
COc1ccc2cc3c(N)nn(C(=O)c4ccccc4[N+](=O)[O-])c3nc2c1 | -6 | -6 | 13 | 0 | / | / | /
Cc1cc(C)c(S(=O)(=O)N2CCCOC2CNC(=O)C(=O)NCCc2c[nH]c3ccccc23)c(C)c1 (stereo not drawn) | 4 | -6 | 5 | 0 | / | / | /
COc1ccc(N(CC(=O)Nc2ccc(Cl)cc2)S(=O)(=O)c2c(C)n[nH]c2C)cc1 | 1 | -13 | 7 | 8.7* | 18* | 4 | 10
O=[N+]([O-])c1c(Nc2ccccc2O)ccc2nonc12 | -7 | 14 | 12 | 0 | / | / | /
Cc1ccc(C(=O)Nn2c(O)c(C=C3N=c4ccccc4=N3)sc2=S)cc1 | -3 | 5 | / | 7.5* | 14* | 7 | 18*
O=C(Nc1ccc(Cl)c(S(=O)(=O)N2CCOCC2)c1)c1cc(-c2ccccn2)nc2ccccc12 | 7 | -18 | -20 | 0 | / | / | /
COc1ccc(-c2cc(-c3ccccc3)nc(SCC(=O)Nc3nccs3)c2C#N)cc1 | 12 | 5 | -4 | -1 | / | / | /
Cc1ccccc1CSCC1Nc2ccc(C(=O)NCCc3ccccc3)cc2NC1=O (stereo not drawn) | / | / | / | 1 | / | / | /
